Screening results deposited in PubChem by Sanford-Burnham Center for Chemical Genomics.
Diaphorase inh: inhibits diaphorase or chemically oxidizes, flagging diaphorase assay artifacts; diaphorase resazurin-to-resorufin fluorescence, NADH, 16 min; bacterial (C. kluyveri) enzyme, not human; inhibition, % at 20 µM; hit rate 0.69% among 190,000;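 active = primary screen inhibition at 20 µM above a set limit, cut at about 50% in these data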;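 also: plate controls were DMSO with full reaction for no effect and wells lacking NADH for full effect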
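Benchmarks: positive control wells lacking NADH, neutral wells with DMSO only. System: bacterial diaphorase enzyme (C. kluyveri). Input: 0.14 U/mL diaphorase, enzyme working solution. Detection: resorufin fluorescence, excitation 544 nm, emission 590 nm. Times: 16-min room-temperature incubation before reading.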
G6PDH counter: inhibits Leuconostoc G6PDH, flagging false hits in G6PDH-based assays | Purified L. mesenteroides G6PDH, diaphorase/resazurin coupled fluorescence, 45 min | inhibition, % at 5 µM | hit rate 0.12% among 200,000; in the data active = inhibition above about 50%
Diaphorase act: diaphorase activation or chemical reduction counter-screen. activation factor at 20 µM. Diaphorase/resazurin coupled assay, resorufin fluorescence, 16 min; stronger effect = higher value; 1 = vehicle wells, 0 = NADH-free wells. hit rate 0.005% among 190,000. AID 1229;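 active = diaphorase activity raised at least twofold by the compound at 20 µM; inactive = activation factor below 2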
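Test system: Clostridium kluyveri diaphorase, purified enzyme. Buffer or medium: 50 mM HEPES pH 7.4 buffer plus MgCl2 and Tween 20. Also added: 0.114 mM NADH and 0.1 mM resazurin, final amounts. Dosing: compound 20 µM once, DMSO 1%. Schedule: 16 min enzyme reaction, ambient temperature. Detection: fluorescence of resorufin, 544 nm excitation, 590 nm emission.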
PMI act: phosphomannose isomerase (human) activation | purified human PMI, coupled resazurin fluorescence, 20 min; stronger effect = higher value; 1 = vehicle control, 0 substrate-free wells | activation factor at 20 µM | hit rate 0.005% among 190,000;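 active = activation factor of 2 or more at 20 µM, relative to plate controls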
Target sequence (P34949 whole entry, looked up): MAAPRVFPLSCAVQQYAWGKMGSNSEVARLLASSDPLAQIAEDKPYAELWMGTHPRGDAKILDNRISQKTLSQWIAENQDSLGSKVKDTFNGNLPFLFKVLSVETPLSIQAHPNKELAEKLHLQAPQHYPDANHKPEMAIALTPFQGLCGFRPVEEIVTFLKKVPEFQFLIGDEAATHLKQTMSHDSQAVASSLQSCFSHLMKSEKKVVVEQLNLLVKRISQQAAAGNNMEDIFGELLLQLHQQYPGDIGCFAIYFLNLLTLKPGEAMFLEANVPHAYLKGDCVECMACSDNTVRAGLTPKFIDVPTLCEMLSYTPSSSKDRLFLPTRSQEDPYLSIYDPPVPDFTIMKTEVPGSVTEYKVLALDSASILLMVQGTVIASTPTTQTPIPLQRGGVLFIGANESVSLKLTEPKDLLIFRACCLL
PMI act satM6P: PMI (human) activation, high substrate; coupled PMI enzyme assay, resazurin fluorescence, 20 min; stronger effect = higher value; 1 = untreated enzyme, 0 = substrate-free blank; P34949; activation factor at 20 µM; AID 1216; hit rate 0.34% among 190,000;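 active = activation factor of 2 or more at 20 µM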
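Test system: human phosphomannose isomerase with PGI, G6PDH, diaphorase coupling enzymes; Amount: PMI at 15 ng/mL final; Reagent: Mannose-6-phosphate 1.0 mM (near-saturating) plus 0.22 mM NADP+; Timing: 20 min, room temperature; Technique: resorufin fluorescence at Ex 544/Em 590 nm; Dosing: 20 µM single dose.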
The depositor's hits bear a star. A selection: hits, their analogues and other compounds. The true share with any hit is near 1.1%.

How did CN(Cc1nc(-c2cccs2)no1)CC1(N2CCOCC2)CCCCC1 do in these assays?
Diaphorase inh: 74*; G6PDH counter: 13; Diaphorase act: 0.3; PMI act: 1; PMI act satM6P: 1.1

What do the screens show for `Cc1ccc(N(CC(=O)N/N=C/c2cccc(Br)c2)S(C)(=O)=O)cc1`?
Diaphorase inh: 11; G6PDH counter: 13; Diaphorase act: 0.9; PMI act: 1; PMI act satM6P: 1

How did CC(C)Sc1n[nH]c2nc3c(c(=O)n12)C1(CCCC1)Cc1ccccc1-3 do in these assays?
Diaphorase inh: 10; G6PDH counter: -3; Diaphorase act: 0.9; PMI act: 1.1; PMI act satM6P: 1.3

Results for O=C(NC(=S)NCCN1CCOCC1)c1ccc(F)cc1 ?
Diaphorase inh: 7; G6PDH counter: 12; Diaphorase act: 0.9; PMI act: 1; PMI act satM6P: 1

What do the screens show for `COc1ccc(OC(C)C(=O)N2CCCc3ccccc32)cc1` (stereo not given)?
Diaphorase inh: 3; G6PDH counter: 17; Diaphorase act: 1; PMI act: 1; PMI act satM6P: 1

What do the screens show for `COc1ccc(/C(C)=N/Nc2ccc(F)cc2F)c(O)c1`?
Diaphorase inh: 16; G6PDH counter: 1; Diaphorase act: 0.8; PMI act: 1.7; PMI act satM6P: 2.5*

What do the screens show for `N#Cc1sc2nc(-c3ccccc3)cc(-c3ccco3)c2c1N`?
Diaphorase inh: 62*; G6PDH counter: -40; Diaphorase act: 0.4; PMI act: 1.1; PMI act satM6P: 1.3

How did CC(Sc1nnc(NC2CCCCC2)s1)C(=O)Nc1ccc2c(c1)C(=O)c1ccccc1C2=O (stereo not given) do in these assays?
Diaphorase inh: 56*; G6PDH counter: 7; Diaphorase act: 0.4; PMI act: 1.1; PMI act satM6P: 1.1

Results for c1ccc2sc(N3CCN(Cc4nnnn4CC4CCCO4)CC3)nc2c1 (stereo not given) ?
Diaphorase inh: 2; G6PDH counter: 2; Diaphorase act: 1; PMI act: 1.1; PMI act satM6P: 1.1

Results for COC(=O)CN(c1ccc(F)cc1)S(=O)(=O)c1ccc2c(c1)OCCO2 ?
Diaphorase inh: -1; G6PDH counter: 2; Diaphorase act: 1; PMI act: 1; PMI act satM6P: 1.1

What do the screens show for `O=S(=O)(c1ccccc1)N1CCC2(CC1)OCCO2`?
Diaphorase inh: 11; G6PDH counter: -5; Diaphorase act: 0.9; PMI act: 0.9; PMI act satM6P: 0.9

What do the screens show for `Nc1c(N2CCCC2)cc(Cl)c2nonc12`?
Diaphorase inh: 62*; G6PDH counter: 57*; Diaphorase act: 0.4; PMI act: 0.5; PMI act satM6P: 0.4

How did O=C(Nc1ccc(C(=O)N2CCOCC2)cc1)c1cc(-c2cccnc2)nc2ccc(Cl)cc12 do in these assays?
Diaphorase inh: 6; G6PDH counter: 13; Diaphorase act: 0.9; PMI act: 0.9; PMI act satM6P: 1

Results for C=C(C)CN(CC)c1nc(N)c2c(N)nc3c(c2c1C#N)CC(=O)N3C12CC3CC(CC(C3)C1)C2 ?
Diaphorase inh: 20; G6PDH counter: 4; Diaphorase act: 0.8; PMI act: 1; PMI act satM6P: 1

Results for CCOP(=O)(OCC)c1nc(/C=C/c2ccccc2)oc1NCc1ccccc1 ?
Diaphorase inh: 54*; G6PDH counter: 6; Diaphorase act: 0.5; PMI act: 0.9; PMI act satM6P: 0.9

Results for CCc1cc2c(=O)n(-c3ccccc3)c(=S)[nH]c2s1 ?
Diaphorase inh: 81*; G6PDH counter: 6; Diaphorase act: 0.2; PMI act: 0.9; PMI act satM6P: 0.9

What do the screens show for `O=C1C(Nc2ccccc2)=C/C(=N/S(=O)(=O)c2cccs2)c2ccccc21`?
Diaphorase inh: 1; G6PDH counter: 46; Diaphorase act: 1; PMI act: 1.2; PMI act satM6P: 0.6

What do the screens show for `N#Cc1sc2nc(C3CC3)cc(-c3ccccc3)c2c1N`?
Diaphorase inh: 25; G6PDH counter: -12; Diaphorase act: 0.8; PMI act: 0.8; PMI act satM6P: 0.8

What do the screens show for `Cc1ccc(-c2n[nH]c(=S)n2/N=C/C=C\c2ccccc2[N+](=O)[O-])cc1`?
Diaphorase inh: 66*; G6PDH counter: -7; Diaphorase act: 0.3; PMI act: 0.9; PMI act satM6P: 0.9

How did FC(F)(F)c1ccc(C2Nc3cccc4cccc(c34)N2)cc1 do in these assays?
Diaphorase inh: 14; G6PDH counter: 6; Diaphorase act: 0.9; PMI act: 1.3; PMI act satM6P: 0.8

What do the screens show for `O=C(O)Cc1ccc(C(=O)c2ccc(Cl)cc2Cl)s1`?
Diaphorase inh: 83*; G6PDH counter: 13; Diaphorase act: 0.2; PMI act: 1.6; PMI act satM6P: 1.5

Results for O=c1c2ccccc2sn1-c1ccccc1 ?
Diaphorase inh: 9; G6PDH counter: -2; Diaphorase act: 0.9; PMI act: 0.1; PMI act satM6P: 0.4

How did O=C(N/N=C/c1ccccc1Cl)c1nc2ccc([N+](=O)[O-])cc2c(=O)[nH]1 do in these assays?
Diaphorase inh: 58*; G6PDH counter: 2; Diaphorase act: 0.4; PMI act: 0.9; PMI act satM6P: 0.9

Results for O=C(O)c1ccccc1NN=C1CCCCC1 ?
Diaphorase inh: 19; G6PDH counter: 10; Diaphorase act: 0.8; PMI act: 1.7; PMI act satM6P: 2.5*

What do the screens show for `CN=C(Nc1cccc(Cl)c1)SC1CC(=O)N(c2ccc(OC)cc2)C1=O` (stereo not given)?
Diaphorase inh: 42; G6PDH counter: 7; Diaphorase act: 0.6; PMI act: 0.8; PMI act satM6P: 0.9

Results for CCOC(=O)c1c(/N=C/C2=C(O)CC(C)(C)CC2=O)sc(C(C)=O)c1C ?
Diaphorase inh: 16; G6PDH counter: -4; Diaphorase act: 0.8; PMI act: 1.2; PMI act satM6P: 1

Results for Cc1cc(C)cc(NC(=S)Nc2cccc3cnccc23)c1 ?
Diaphorase inh: 34; G6PDH counter: 36; Diaphorase act: 0.7; PMI act: 0.3; PMI act satM6P: 0.4

How did O=C(O)c1cc2nc(-c3ccccc3)cc(-c3ccccc3)n2n1 do in these assays?
Diaphorase inh: 59*; G6PDH counter: 23; Diaphorase act: 0.4; PMI act: 0.8; PMI act satM6P: 0.7

How did COCC(=O)NNC(=S)Nc1cccc(C)c1C do in these assays?
Diaphorase inh: 4; G6PDH counter: -6; Diaphorase act: 1; PMI act: 1.1; PMI act satM6P: 1

How did COc1ccc(-n2c(NC(=O)c3ccco3)c(C#N)c3nc4ccccc4nc32)cc1 do in these assays?
Diaphorase inh: 70*; G6PDH counter: 42; Diaphorase act: 0.3; PMI act: 0.4; PMI act satM6P: 0.3
